# Bioassay records as filed in PubChem.
# NPY-Y2 PAM-ag – potentiators or agonists of human neuropeptide Y receptor Y2 | P49146 | cells expressing NPY-Y2, potentiator/agonist read-out | activation, % at 3.6 µM | actives 0.45% (n = 220,000) | AID 1359; in the data active = activation above about 27%;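 also: cells stimulated with NPY near EC25 plus isoproterenol at EC100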
# NPY-Y1 antag – antagonists of human neuropeptide Y receptor Y1; P25929; HEK293-CNG Y1 cells, membrane potential fluorescence; NPY at EC95, then isoproterenol; inhibition, % at 3.6 µM; actives 1% (n = 200,000); AID 1040;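 active = inhibition above the campaign mean inhibition of all tested compounds plus 3 SD, cut at about 20% in these data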
# Target sequence (P25929 whole entry, looked up): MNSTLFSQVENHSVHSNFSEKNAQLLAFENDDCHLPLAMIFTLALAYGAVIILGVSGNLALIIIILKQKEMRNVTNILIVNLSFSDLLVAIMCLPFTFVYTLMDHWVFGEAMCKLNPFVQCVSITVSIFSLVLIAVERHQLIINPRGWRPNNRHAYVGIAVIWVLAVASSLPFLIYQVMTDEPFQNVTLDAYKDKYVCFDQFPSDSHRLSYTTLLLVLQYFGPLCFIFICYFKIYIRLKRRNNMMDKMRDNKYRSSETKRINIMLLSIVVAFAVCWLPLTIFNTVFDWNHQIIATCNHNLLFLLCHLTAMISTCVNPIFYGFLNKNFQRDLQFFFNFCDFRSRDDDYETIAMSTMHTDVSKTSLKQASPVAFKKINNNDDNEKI
#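 Test system – HEK293 Y1/CNG channel cell line · Also added – NPY agonist 25 nM, then isoproterenol 1 µM plus Ro 20-1724 25 µM · Compound dosing – one concentration, 3.6 µM, in 0.4% DMSO · Schedule – compound incubation 1 h at room temperature, readout 45 min post-stimulation · Technique – fluorescence, membrane potential probe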
# Insulin prom up – MIN6 insulin promoter up-regulation. MIN6 insulin promoter-GFP reporter, high-content imaging; active compounds read high. z-score at 5 µM. actives 0.3% (n = 190,000);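 active = z-score above 3 at 5 µM with at least 500 cells counted in the well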
# NPY1 pot ag – human NPY-Y1 potentiation or agonism, primary screen. NPY-Y1 expressing cells, potentiator/agonist activation. activation, % at 3.6 µM. AID 1304. P25929. actives 0.37% (n = 220,000); in the data active = activation above about 33%, passing the limit was not always enough;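 also: cells stimulated with NPY at EC10 then isoproterenol at EC100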
# NPY-Y2 antag – blocks the human neuropeptide Y Y2 receptor | actives 0.99% (n = 140,000) | P49146 | NPY-Y2 expressing cells, antagonist mode | inhibition, % at 2.7 µM; in the data active = inhibition above about 17%
# Insulin prom inh – TRM-6 insulin promoter activity inhibition. TRM-6 cells, insulin promoter-eGFP reporter, imaging; reporter expression induced with tamoxifen. actives 0.9% (n = 130,000). inhibition, % at 2 µM. AID 1273;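 active = inhibition above the mean plus 3 SD, with well images judged a real hit on visual review, cut at about 60% in these data, passing the limit was not always enough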
# NPY-Y2 pot conf – human NPY-Y2 potentiation or agonism, confirmation. shares compounds with NPY-Y2 PAM-ag. cell-based NPY-Y2 potentiator/agonist assay. activation, % at 3.6 µM. actives 20% (n = 450). AID 1539; in the data active = activation above about 33%
# NPY-Y1 counter – potentiates or activates NPY-Y1, counter-screen for NPY-Y2 hits. activation, % at 3.6 µM. actives 20% (n = 450). Y1 HEK293-CNG cells, membrane potential fluorescence. shares compounds with NPY-Y2 PAM-ag. AID 1651; in the data active = activation above about 45%;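 also: cells stimulated with submaximal NPY then isoproterenol with phosphodiesterase inhibitor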
# NPY-Y1 agonist 2 – activates human NPY-Y1, counter-screen for NPY-Y2 potentiators | HEK293 Y1-CNGC, membrane potential fluorescence, agonism | actives 37% (n = 450) | shares compounds with NPY-Y2 PAM-ag | activation, % at 3.6 µM;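 active = activation above the mean of DMSO-only control wells plus 3 SD, cut at about 18% in these data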;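 also: cells stimulated with 1 µM isoproterenol plus the PDE inhibitor Ro 20-1724; Y1 agonists lower the membrane potential dye signal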
# CNGC inhibitor – cyclic nucleotide gated channel inhibition as counter-screen; inhibition, % at 3.6 µM; AID 1703; shares compounds with NPY-Y2 PAM-ag; actives 32% (n = 450); HEK293-CNG parental, isoproterenol cAMP, membrane potential fluorescence;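 active = inhibition above the control-well mean plus 3 SD of those wells, cut at about 22% in these data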
# NPY-Y2 ag 2 – counter-screen for NPY-Y2 potentiators: agonists of human NPY-Y2 | shares compounds with NPY-Y2 PAM-ag | HEK293 Y2/CNGC cells, membrane potential fluorescence, agonist mode | activation, % at 3.6 µM | actives 56% (n = 450);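 active = activation above the mean of solvent-only control wells plus 3 SD, cut at about 10% in these data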;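 also: cells stimulated by isoproterenol with no NPY added so direct agonism is tested; agonism lowers probe fluorescence through less cAMP and CNG channel opening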
# A number is an active result; n = inactive; x = not tested or not shown. Rows were chosen to be rich in hits. Some 2.5% of all compounds tested hit in one or more screens of this group.
SMILES,NPY-Y2 PAM-ag,NPY-Y1 antag,Insulin prom up,NPY1 pot ag,NPY-Y2 antag,Insulin prom inh,NPY-Y2 pot conf,NPY-Y1 counter,NPY-Y1 agonist 2,CNGC inhibitor,NPY-Y2 ag 2
Cc1ccc(NS(=O)(=O)c2ccc(C(=O)N3CCN(c4ncccn4)CC3)cc2)cc1,34.8,n,n,n,x,n,n,n,n,n,n
CCn1c2ccccc2c2cc(NC(=O)CN(C)CC(=O)Nc3ccc(N4CCOCC4)cc3)ccc21,26.8,n,n,n,x,x,n,n,n,n,17.7
COC(=O)CNC(=O)c1cccc(F)c1,n,n,x,n,n,n,x,x,x,x,x
Cc1cc2ccccc2c(=O)[nH]1,n,n,n,n,n,n,x,x,x,x,x
Cc1cc(OCc2cccc(Cl)c2)c(C)cc1CN1CCOCC1,n,n,n,n,x,x,x,x,x,x,x
CCOC(=O)NC(Nc1ccc(OC)cc1)(C(F)(F)F)C(F)(F)F,n,n,n,n,n,n,x,x,x,x,x
COc1ccc2c(c1)C(C)=CC(C)(C)N2C(=O)C(C)N1C(=O)c2ccccc2C1=O (configuration not stated),n,n,x,n,n,n,x,x,x,x,x
Cc1cc2nc(SCCOC(=O)Nc3ccc(Cl)cc3)nc(C)c2cc1C,n,n,n,n,n,n,x,x,x,x,x
Nc1sc(-c2ccccc2)cc1-c1n[nH]c(=S)n1C1CCCCC1,102,x,n,n,x,x,n,n,n,n,25
Cc1ccc(NC(=O)c2nc[nH]c2C(=O)NCC(=O)OC(C)(C)C)cc1,x,x,n,x,x,x,x,x,x,x,x
CCN(CC)CCNC(=O)COc1ccc(Cl)cc1Cl,n,n,n,n,n,n,x,x,x,x,x
O=S(=O)(c1cnc(Cl)c(Cl)c1)N1CCCc2ccccc21,n,n,n,n,n,n,x,x,x,x,x
C/C(Cc1ccccc1)=N\NC(=O)CNC(=O)Cc1ccc(Cl)cc1,n,x,n,n,x,x,x,x,x,x,x
Cc1cccc(Cl)c1NC(=O)N1CCCN(c2nc3ccc(Cl)cc3s2)CC1,45.5,x,n,n,x,x,n,n,n,n,n
O=C(/C=C/c1ccccc1)NC(N1CCOCC1)C(Cl)(Cl)Cl (configuration not stated),n,n,n,n,x,x,x,x,x,x,x
CN1C/C(=N\S(=O)(=O)c2ccccc2)N(C)C1=O,101,n,n,n,n,n,n,n,n,n,n
N#Cc1c(C#N)c(O)c2ccccc2c1O,n,x,n,n,x,x,x,x,x,x,x
COc1ccc(/C=C/C(=O)c2c(O)ccc3c(C)cc(=O)oc23)cc1,64,n,n,n,n,x,n,n,n,n,n
O=S(=O)(c1cnc(Cl)c(Cl)c1)N1CCc2ccccc21,42,x,n,n,x,x,n,n,n,32,23
C=CCOc1ccc(C2NC(=S)NC3=C2CCc2ccccc23)cc1 (configuration not stated),n,x,n,n,x,x,x,x,x,x,x
COC(=O)c1ccccc1NC(=O)COC(=O)c1ccccc1N=Nc1ccc(N(C)C)cc1,n,n,n,n,n,n,x,x,x,x,x
O=C(Nc1ccccc1)Nc1ncc([N+](=O)[O-])s1,30.8,n,n,n,x,n,n,n,n,n,n
CCc1ccc(NC(=S)N(Cc2ccc(Cl)cc2)Cc2ccc(C(=O)O)cc2)cc1,32.3,n,n,n,x,x,n,n,n,n,n
CCc1c(C)c(C#N)c2nc3ccccc3n2c1N(C)C,101,n,n,n,n,x,n,n,n,n,n
C=CCc1ccccc1OCC(O)CN1CCN(C(=O)OCC)CC1 (configuration not stated),35,n,n,n,n,x,n,n,20,n,n
CC(=O)c1ccc(NC(=O)COC(=O)c2ccccc2N=Nc2ccc(N(C)C)cc2)cc1,44,n,n,n,n,x,48,62,50,44,41
COC(=O)/C(=C\Nc1cccc(Cl)c1C)c1ncc(C(F)(F)F)cc1Cl,58,n,x,n,n,n,n,n,n,n,n
O=C(Nc1ccc(OCC(F)(F)C(F)F)c(C(F)(F)F)c1)c1ccccc1O,61,n,n,n,n,n,n,n,n,n,n
O=C(O)c1ccc(Oc2c(C(F)(F)F)oc3cc(O)ccc3c2=O)cc1,39,n,n,n,x,x,n,n,n,n,n
